Compounds with a hit are over-represented: about 1.5% of the library has one in this group of screens.
VLA-4 inh: inhibition in a human VLA-4 binding assay; P13612; VLA-4 expressing cells, ligand binding flow cytometry; inhibition, % (about 7 µM as worked out from the volumes in the protocol); actives 0.2% (n = 330,000); AID 2557; in the data active = inhibition above about 50%
CHT allo act: allosteric activators of human choline transporter CHT; Q9GZV3; CHT-expressing cells, membrane potential dye, choline EC20; stronger effect = higher value; LV-AA mutant CHT in HEK293 cells; B-score at 10 µM; actives 0.49% (n = 310,000); AID 488977;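 active = initial fluorescence not abnormally high and integrated response B-score, plate-corrected, over 3 SD above library mean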
CHT block: inhibits the human high affinity choline transporter | Q9GZV3 | CHT-expressing cells, membrane potential dye, choline response; stronger effect = lower value | B-score at 10 µM | actives 0.86% (n = 310,000);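 active = B-score over 3 SD under the library average, and starting fluorescence ratio not unusually high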;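 also: choline stimulus applied at its EC90 after an EC20 pre-addition; B-score computed on integrated fluorescence ratio after choline addition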
T cell modulator: T cell immune modulators affecting CD8 T cell-vesicle binding. 2C CD8+ T cell-vesicle binding, flow cytometry; stronger effect = lower value. response (vesicle binding), % at 7 µM. actives 0.068% (n = 330,000). AID 2052;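 active = response, share of CD8 T cells binding vesicles, and their 90th percentile fluorescence all below set limits, cut at about 80% in these data, passing the limit was not always enough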;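 also: values below 100% mean blocked vesicle binding to the CD8+ T cells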
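System: murine 2C transgenic CD8+ T lymphocytes; also added: QL9-loaded Drosophila micro-vesicles; times: binding 1.5 h at 37 °C; measured by: flow cytometry, PE anti-B7-1 (FL2) versus Alexa647 anti-CD8 (FL8), PFA-fixed; control set: Peptide-free naked vesicles (low) and QL9 vesicles with 0.7% DMSO vehicle (high)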
CHT inh conf: human CHT inhibition, confirmatory screen; CHT activity remaining % of control (stronger effect = lower value), % at 10 µM; CHT-expressing cells, choline membrane potential dye; LV-to-AA substituted CHT, HEK293 cells; AID 493221; actives 70% (n = 2,400); shares compounds with CHT block;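 active = choline transporter activity left, mean of duplicates at 10 µM, below buffer-only control mean minus 3 SD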;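 also: depolarization triggered by choline at its EC90 following an EC20 pre-addition; 0% = hemicholinium-3 full block and 100% = buffer-only control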
HEK293 CHT ctr: activity in parental HEK293 cells lacking CHT; shares compounds with CHT block; membrane potential dye, choline response; active = decrease or increase beyond buffer ±3SD; membrane potential ratio readout (active if shifted either direction beyond buffer ±3SD; no single direction) at 10 µM; actives 4% (n = 2,400);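 also: parental cells lack the transporter so any hit is non-specific; ratio is peak minus trough fluorescence over baseline after EC90 choline challenge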
Starred values were filed as active, the others as inactive.

`Cc1ccc(Sc2ccc(CN3CCCCC3)cc2[N+](=O)[O-])cc1` gave VLA-4 inh 5, CHT allo act inactive, CHT block inactive and T cell modulator 261.
For CCCN1CCC(Oc2cccc(C(=O)NCCc3ccccc3)c2)CC1 the results were VLA-4 inh -1, CHT allo act inactive, CHT block -11*, T cell modulator 520, CHT inh conf 6.5%* and HEK293 CHT ctr inactive.
`CCOCCn1c(CN2CCN(c3ccc(F)cc3)CC2)nc2c1c(=O)n(C)c(=O)n2C` gave VLA-4 inh 8, CHT allo act inactive, CHT block -17*, T cell modulator 216, CHT inh conf 10%* and HEK293 CHT ctr inactive.
For CN1CCN(C(=O)c2ccccc2NC(=O)c2ccccc2)CC1 the results were VLA-4 inh 6, CHT allo act inactive, CHT block inactive and T cell modulator 499.
CC(=O)Nc1c2c3c(cccc3n(C)c1=O)C(=O)c1ccccc1-2 was read as VLA-4 inh 2, CHT allo act inactive, CHT block -5.9*, T cell modulator 145, CHT inh conf 45%* and HEK293 CHT ctr 2.4*.
For O=C(CC1C(=O)NCCN1C(=O)Nc1ccccc1)Nc1cc(Cl)cc(Cl)c1 (centres undefined) the results were VLA-4 inh 5, CHT allo act inactive, CHT block -5*, T cell modulator 0, CHT inh conf 16%* and HEK293 CHT ctr inactive.
`COc1ccccc1-n1c(C)cc(/C=C2/C(=N)N3C(=NC2=O)SN=C3S(C)(=O)=O)c1C` gave VLA-4 inh -14, CHT allo act inactive, CHT block inactive and T cell modulator 776.
Screening C=CCn1c(SCc2csc(-c3ccc(C)cc3)n2)nnc1-c1ccccc1OC returned VLA-4 inh 9, CHT allo act inactive, CHT block inactive and T cell modulator 423.
Screening CS(=O)(=O)c1ccc(C(=O)Nc2ccc(N3CCOCC3)cc2)c(Cl)c1 returned VLA-4 inh 17, CHT allo act inactive, CHT block inactive and T cell modulator 239.
`CC1CCCN(C(=O)C2CCC(CNc3c(N4CCCCC4)c(=O)c3=O)CC2)C1` (centres undefined) gave VLA-4 inh 1, CHT allo act inactive, CHT block -6*, T cell modulator 600, CHT inh conf inactive and HEK293 CHT ctr inactive.
Cc1nc(SCC(=O)NC(=O)NC2CCCCC2)nc(C)c1C was read as VLA-4 inh 3, CHT allo act inactive, CHT block -11*, T cell modulator 188, CHT inh conf 3.3%* and HEK293 CHT ctr inactive.
`CN(C(=O)Nc1cnc2ccccc2c1)c1ccccc1` gave VLA-4 inh -15, CHT allo act inactive, CHT block inactive and T cell modulator 97.
`O=C(CCc1cccc(Cl)c1)N1CCCC(Nc2ccccc2)C1` (centres undefined) gave VLA-4 inh 10, CHT allo act inactive, CHT block inactive and T cell modulator 96.
`Cc1ccc(/C=N\NC(=O)/C(=C\Nc2nccc(C)n2)NC(=O)c2ccccc2)cc1` gave VLA-4 inh -5, CHT allo act inactive, CHT block inactive and T cell modulator 302.
Screening Cc1nc(N2CCCCC2C)c2c(C)c(C(=O)Nc3ccccc3C(F)(F)F)sc2n1 (centres undefined) returned VLA-4 inh 0, CHT allo act inactive, CHT block -7.5*, T cell modulator 515, CHT inh conf inactive and HEK293 CHT ctr inactive.
For Cc1cc(SCc2cc(=O)n3ccsc3n2)nc2ccccc12 the results were VLA-4 inh -2, CHT allo act inactive, CHT block -13*, T cell modulator 260, CHT inh conf -1.4%* and HEK293 CHT ctr inactive.
Cn1c(SCc2nc3ccccc3s2)nnc1-c1cccs1 was read as VLA-4 inh -18, CHT allo act inactive, CHT block -5.1*, T cell modulator 196, CHT inh conf 56%* and HEK293 CHT ctr inactive.
`O=C(C1CCC(CNc2c(N3CCCCC3)c(=O)c2=O)CC1)N1CCCCC1` (centres undefined) gave VLA-4 inh 31, CHT allo act inactive, CHT block inactive and T cell modulator 504.
For OCCn1nc(-c2ccccc2)cc1-c1ccccc1 the results were VLA-4 inh 0, CHT allo act inactive, CHT block -9.3*, T cell modulator 409, CHT inh conf 26%* and HEK293 CHT ctr inactive.
`Cc1ccc(NC(=O)c2cncc(Br)c2)nc1` gave VLA-4 inh 0, CHT allo act inactive, CHT block inactive and T cell modulator 261.
`CCN1CCN(CCNC(=O)c2ccc3nc(-c4cccc(C)c4)c(-c4cccc(C)c4)nc3c2)CC1` gave VLA-4 inh 5, CHT allo act inactive, CHT block -8.7*, T cell modulator 476, CHT inh conf 36%* and HEK293 CHT ctr inactive.
For CCCCC1C(=O)CC[C@H]2[C@@H]1CC(=O)[C@@H]2C/C=C\CCCC(=O)O (some centres undefined) the results were VLA-4 inh 5, CHT allo act inactive, CHT block -5.5*, T cell modulator 294, CHT inh conf 34%* and HEK293 CHT ctr inactive.
CCOC(=O)C1=C(C)NC(C)=C(C(=O)OCC)C1C(=O)OCC(=O)N1CCCCC1C (centres undefined) was read as VLA-4 inh 6 and T cell modulator 161.
Screening COC(=O)c1ccc[n+](CC(=O)c2ccc(Br)cc2)c1 returned VLA-4 inh -4, CHT allo act inactive, CHT block inactive and T cell modulator 454.
For NS(=O)(=O)c1ccc(CCNCc2ccccc2OCc2ccc(Cl)cc2)cc1 the results were VLA-4 inh 4, CHT allo act inactive, CHT block -5.1*, T cell modulator 259, CHT inh conf 27%* and HEK293 CHT ctr inactive.
`Cc1cc(NS(=O)(=O)c2ccc(NC(=O)/C=C/c3c(F)cccc3Cl)cc2)nc(C)n1` gave VLA-4 inh -2, CHT allo act inactive, CHT block -5.7*, T cell modulator 114, CHT inh conf 31%* and HEK293 CHT ctr inactive.
Screening CCOc1cc(/C=C2\C(=O)ON=C2c2ccccc2)cc(Br)c1O returned VLA-4 inh -32, CHT allo act inactive, CHT block -5.6*, T cell modulator 427, CHT inh conf 44%* and HEK293 CHT ctr inactive.
